Source: paper PMC8360131 (Angewandte Chemie (International Ed. in English), 2021)
Where two headings read alike, the source gives them in different places. One block for each molecule: values may come before it. *1 amine or outer side, *2 acyl side, *3 side chain or, on linkers, in order; H or OH if unused. Where a SMILES comes first, the peptide text is derived from it. [ ]: non-standard residue; d: D form. The star is where a group is joined. X1 = CCC(=O)C[C@H](O)C[C@@H](C)C[C@H](N[*:1])C(=O)[*:2]; Hexenoyl(2E,4S-Me) = CC[C@H](C)/C=C/C(=O)*; Leu(3R-OH) = CC(C)[C@@H](O)[C@H](N)C(=O)O; NH((S)CH(Me)CH2NMe2) = C[C@@H](CN(C)C)N*; Pro(4S-Me) = C[C@@H]1CN[C@H](C(=O)O)C1; NH(1-CH2NMe2-cBu) = CN(C)CC1(N*)CCC1; Oxazole4CO(2-Me) = Cc1nc(C(=O)*)co1; hCha = N[C@@H](CCC1CCCCC1)C(=O)O; NMeL = CN[C@@H](CC(C)C)C(=O)O; Aib = CC(C)(N)C(=O)O; βAla = NCCC(=O)O

What was measured:
[1] = tested on: Leishmania donovani axenic amastigotes (strain MHOM/ET/67/L82); assay: L. donovani axenic amastigotes resazurin assay; type: cell-based
[2] = tested on: T. b. brucei bloodstream forms; assay: MitoTracker fluorescence microscopy; type: cell-based; conditions: 24 h treatment; 4 and 5 at 40 nM final concentration
How it was run: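 Bloodstream-form T. b. brucei (NYsm strain) were exposed to test compound for 24 h, some at 40 nM final concentration. Cells were then incubated with the mitochondrial membrane potential-dependent dye MitoTracker, co-stained with DAPI and anti-ATOM40, and examined by fluorescence microscopy with DIC imaging. Untreated parasites were stained in parallel.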

[3] = tested on: T. b. brucei bloodstream forms; assay: TMRE mitochondrial membrane potential assay; type: cell-based
How it was run: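 The mitochondrial membrane potential of bloodstream-form T. b. brucei (NYsm) was quantified with the potential-sensitive dye TMRE, before and after test compound treatment. TMRE fluorescence was expressed relative to control parasites. CCCP served as positive control.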

[4] = tested on: Trypanosoma cruzi (Tulahuen strain C2C4); assay: T. cruzi assay in L6 cells; type: cell-based; conditions: read-out: T. cruzi; intracellular
T. brucei [5] = conditions: cited from earlier work
T. brucei [6] = conditions: cited from earlier work; remark: listed apart in the source
[7] = tested on: bacteria, fungi, and cancer cells; conditions: cited from earlier work
[8] = mice; cited from earlier work
Trypanosoma brucei = conditions: read-out: IC50 Trypanosoma brucei; cited from earlier work
Plasmodium falciparum = conditions: read-out: IC50 Plasmodium falciparum; cited from earlier work
[9] = tested on: T. b. brucei 427 bloodstream forms; assay: T. b. brucei bloodstream form resazurin IC50 assay; type: cell-based; conditions: read-out: activity on T. b. brucei; 72 h exposure
[10] = tested on: Leishmania donovani intracellular amastigotes; assay: L. donovani intracellular amastigotes in macrophages; type: cell-based; conditions: read-out: L. donovani. Macrophage, mouse peritoneal macrophages
[11] = read-out: L. donovani. axenic amastigotes, range in parentheses

IC50 [4]: > 2000 nM
Molecule: Cc1nc(C(=O)N2CCC[C@H]2C(=O)N[C@@H](CCC2CCCCC2)C(=O)N[C@@H](CC(C)C)C(=O)NC(C)(C)C(=O)N[C@@H](CC(C)C)C(=O)N(C)[C@@H](CC(C)C)C(=O)NC(C)(C)C(=O)NC(C)(C)C(=O)NCCC(=O)NC2(CN(C)C)CCC2)co1 [Compound 3] ({Oxazole4CO(2-Me)}-P[hCha]L[Aib]L[NMeL][Aib][Aib][βAla]-{NH(1-CH2NMe2-cBu)})
IC50 [1, 11]: 9260 nM
MitoTracker mitochondrial staining [2]: no changes
TMRE fluorescence relative to control parasites [3]: no changes

Molecule: leucinostatin B [leucinostatin B (1 b)]
curative effect (T. brucei [5]; 4×0.3 mg kg^−1 ip): curative effects
curative effect (T. brucei [5]; 4×1.0 mg kg^−1 ip): curative effects
mean duration of survival compared to untreated mice (T. brucei [6]; 4×0.3 mg kg^−1 ip): slightly increased
mice cured (T. brucei [6]; 4×0.3 mg kg^−1 ip): no mice were cured
mice cured (T. brucei [6]; 4×1.0 mg kg^−1 ip): one of 4 mice was cured
mean duration of survival (T. brucei [6]; 4×1.0 mg kg^−1 ip, untreated 11.3 days): 28 days

Molecule: leucinostatin Y
activity compared with leucinostatin A [7]: far less active

Molecule: CCCCCCCCCCCCCCCCOP(=O)([O-])OCC[N+](C)(C)C [miltefosine]
IC50 ([1]; Leishmania donovani, read-out: L. donovani. axenic amastigotes [nM]): 483 nM

Molecule: CCC(=O)C[C@H](O)C[C@@H](C)C[C@H](NC(=O)[C@@H]1C[C@H](C)CN1C(=O)/C=C/[C@@H](C)CC)C(=O)N[C@H](C(=O)NC(C)(C)C(=O)N[C@@H](CC(C)C)C(=O)N[C@@H](CC(C)C)C(=O)NC(C)(C)C(=O)NC(C)(C)C(=O)NCCC(=O)N[C@@H](C)CN(C)C)[C@H](O)C(C)C [leucinostatin A (1 a), leucinostatin A] ({Hexenoyl(2E,4S-Me)}-[Pro(4S-Me)][X1][Leu(3R-OH)][Aib]LL[Aib][Aib][βAla]-{NH((S)CH(Me)CH2NMe2)})
IC50 [1, 11]: 1.05 nM
ip LD50 [8]: 1.1 mg/kg
TMRE fluorescence relative to control parasites [3]: concentration‐dependent decrease
IC50 (Trypanosoma brucei): 2.8 nM
IC50 (Plasmodium falciparum): 0.4 to 0.9 nM
IC50 [4]: 23 nM
IC50 [9]: 0.4 nM
IC50 [10]: 9.8 nM
